Assay outcomes: PubChem, several laboratories
In the library only some 4.1% were active in any assay of this set; here they are far more common.
H9c2 TAG inh = reduces triacylglycerol accumulation in H9c2 cells. Nile Red lipid (TAG) fluorescence; cells loaded with 200 µM oleic acid. 230,000 tested, 0.66% active. inhibition, % at 12.5 µM;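 active = pattern-corrected inhibition of lipid staining of at least 50% with the nuclear-stain viability signal not falling by more than 50%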;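 note: 0% = DMSO wells and 100% = triacsin C control wells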
SMARCA2 activ = activators of SMARCA2 function; MG213 cells, MMTV-luciferase reporter, dexamethasone, overnight; activation, % at 9.1 µM; 370,000 tested, 1% active; AID 652017; in the data active = activation above about 7.8%;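 note: 0% = vehicle wells and 100% = reference activator wells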
AHR act = human AHR activation | AID 2796 | P35869 | 320,000 tested, 2.5% active | AHR-responsive luciferase reporter cells, luminescence | activation, % at 5 µM; in the data active = activation above about 47%;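 note: 0% = vehicle wells and 100% = reference agonist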
Target sequence (P35869 whole entry, looked up): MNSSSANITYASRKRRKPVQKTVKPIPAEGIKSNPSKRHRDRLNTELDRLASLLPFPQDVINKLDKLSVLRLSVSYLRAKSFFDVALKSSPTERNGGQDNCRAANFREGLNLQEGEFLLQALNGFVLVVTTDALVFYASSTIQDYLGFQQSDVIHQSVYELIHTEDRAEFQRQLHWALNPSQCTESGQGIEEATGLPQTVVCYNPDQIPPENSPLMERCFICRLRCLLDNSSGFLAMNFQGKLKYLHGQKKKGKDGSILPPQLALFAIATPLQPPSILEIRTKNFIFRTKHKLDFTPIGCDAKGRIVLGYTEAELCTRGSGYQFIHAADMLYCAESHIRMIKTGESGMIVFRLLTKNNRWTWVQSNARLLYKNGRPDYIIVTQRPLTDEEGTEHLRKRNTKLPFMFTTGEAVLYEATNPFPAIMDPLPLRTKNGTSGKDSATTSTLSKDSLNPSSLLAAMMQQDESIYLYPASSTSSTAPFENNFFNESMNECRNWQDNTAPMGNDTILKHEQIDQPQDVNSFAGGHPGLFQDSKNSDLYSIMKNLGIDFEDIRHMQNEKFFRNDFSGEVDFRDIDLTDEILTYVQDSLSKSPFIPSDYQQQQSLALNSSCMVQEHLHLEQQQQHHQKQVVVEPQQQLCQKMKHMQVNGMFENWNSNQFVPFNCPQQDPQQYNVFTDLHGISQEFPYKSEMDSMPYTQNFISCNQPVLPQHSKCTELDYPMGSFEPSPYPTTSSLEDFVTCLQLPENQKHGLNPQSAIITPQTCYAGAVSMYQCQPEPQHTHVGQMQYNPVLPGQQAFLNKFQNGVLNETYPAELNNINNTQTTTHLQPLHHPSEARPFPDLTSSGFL
TbMetRS inhib = blocks T. brucei methionyl-tRNA synthetase activity; purified T. brucei MetRS, ATP depletion, Kinase-Glo luminescence; inhibition, % at 11.9 µM; AID 624268; 360,000 tested, 0.4% active;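 active = inhibition above a per-plate cutoff of the control wells' mean inhibition plus 3 SD, cut at about 5.5% in these data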;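 note: 0% = DMSO wells median and 100% = median of wells with control inhibitor compound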
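System: purified T. brucei MetRS enzyme / Detection: Kinase-Glo luciferase luminescence reporting remaining unconsumed ATP / Medium: HEPES buffer with MgCl2, KCl, DTT, spermine, BSA, pyrophosphatase / Replication: singlicate, one well per compound / Evaluation: percent inhibition relative to median high and low control wells / Schedule: 2 h aminoacylation at 25 °C after 15 min preincubation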
Efflux pump mplx = antifungal efflux pump inhibition, Nile Red retention; S. cerevisiae Candida pump triplex; inhibition, % at 10 µM; 330,000 tested, 0.44% active; AID 485275;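 active = plate passing quality check with inhibition over a set limit, or well fluorescence over plate mean plus 4 SD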;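 note: Nile Red retained in pooled yeast measured as flow cytometry median fluorescence; 0% = buffer negative control and 100% = Enniatin B positive control; higher means more Nile Red kept so more efflux inhibition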
* hit, by the source's call; / = not tested or not shown.

SMILES | H9c2 TAG inh | SMARCA2 activ | AHR act | TbMetRS inhib | Efflux pump mplx
c1ccc(-c2nnc(-c3ccccn3)s2)nc1 | 0 | 4 | 65* | -1 | 0
C[C@@]12C(=O)Nc3ccc(Cl)cc3C(=O)N1[C@H]1c3cc(Br)ccc3OC[C@@H]1[C@@H]2c1ccccc1 | 37 | 0 | 3 | 0 | 0
Oc1ccc(/C=N/NC(=S)Nc2cccnc2)c(O)c1 | / | 0 | 60* | 0 | 0
Cc1cc(/C=C2/NC(=O)N(Cc3ccccc3F)C2=O)c(C)n1C(C)C | 15 | 2 | 114* | -1 | 0
COc1ccc(NC(=O)c2oc3ccccc3c2NC(=O)C(C)(C)C)cc1 | / | -5 | -4 | -1 | 0
COc1cc(/C=N/NC(=O)c2cc(-c3ccc4c(c3)OCO4)n[nH]2)ccc1O | / | 3 | 128* | 0 | 0
CC(=O)Nc1ccc(C(=O)CSc2cc(C)c3cccc(C)c3n2)cc1 | / | 0 | 66* | -1 | 0
Cc1nnc(N/N=C/c2ccccc2C(F)(F)F)n1N | -11 | 2 | 23 | 0 | 0
O=C1c2ccccc2CC1Sc1nnc(-c2ccncc2)o1 (centres undefined) | -14 | 0 | 63* | -1 | 0
COC(=O)N/N=C/c1c[nH]c2ccccc12 | / | -1 | 7 | -1 | 0
Cc1cc(C(=O)Nc2ccc(Cl)c(Cl)c2)n(-c2ccccc2)n1 | / | -1 | / | / | /
CC(C)CCCCCCCCc1cccc(O)c1C(=O)O | / | 0 | / | / | /
COc1cccc(/C=N/NC(=O)C[n+]2ccccc2)c1O | / | 2 | -1 | 1 | 0
COc1ccc(/C=N/NC(=O)c2ccc(COc3ccccc3Cl)o2)cc1 | -5 | -3 | 62* | 0 | 0
CCn1nc(NC(=O)c2ccccc2)c2cc3cccc(C)c3nc21 | -8 | -3 | 28 | 0 | 0
COc1ccc(NC(=O)c2nc[nH]c2C(=O)N[C@@H](C)c2ccccc2)cc1 | 9 | 0 | 48* | 0 | 0
O=C(Nc1nc2ccccc2[nH]1)Nc1ccccc1F | / | 8 | 48* | 3 | 0
CC(C)CN1C[C@@H]2CSCCS(=O)(=O)N2C1=O | / | -2 | / | / | /
C/C(Cn1cnc([N+](=O)[O-])n1)=N\NC(=O)c1ccc(F)cc1 | -13 | -2 | 28 | 0 | 0
Fc1cccc(F)c1/C=N/NC(=S)Nc1cccnc1 | -4 | -1 | 43 | 0 | 0
CCOc1ccccc1NC(=O)c1ccc2c(c1)C(=O)N(CC(C)C)C2=O | -10 | -2 | 50* | -1 | 0
CCOc1ccccc1Nc1cc(C)nc2ccc(C)cc12 | 12 | -1 | 48* | 0 | 0
O=C(CCNc1cccc(Cl)c1)c1cccs1 | / | 4 | 8 | 0 | 0
COc1ccc(C(=O)Nc2nc3ccccc3[nH]2)cc1 | / | -4 | 50* | 1 | 0
Cc1ccc(C(=O)N/N=C\c2cc3c(cc2Br)OCO3)s1 | / | 7 | 47* | -1 | 0
SMILES | H9c2 TAG inh | SMARCA2 activ | AHR act | TbMetRS inhib | Efflux pump mplx
Cn1c(=O)c(C(=O)NCCc2ccccc2)c(O)c2ccccc21 | / | -1 | 72* | 0 | 0
COc1ccc(C#Cc2c(-c3ccsc3)oc3ccc(N4CCOCC4)cc23)cc1 | 34 | 0 | 70* | 0 | 0
O=C(Nc1cc(C(F)(F)F)ccc1Cl)c1ccc(NC(=O)C(F)(F)F)cc1 | / | -3 | 75* | -1 | 0
COc1cccc(NC(=O)CSc2nnc(Cc3ccc(C)cc3)c(=O)n2N)c1 | 41 | -1 | 5 | 0 | 0
CCC(C)N(C(=O)c1ccc(CNC(=O)c2cccc(Br)c2)cc1)C(C)CC (centres undefined) | / | -6 | / | / | /
Brc1ccc(-c2csc(-c3c[nH]c4ccccc34)n2)cc1 | 17 | 5 | 78* | -1 | 0
O=C(Nc1ccc(F)cc1)OCc1cn(Cc2cccc(F)c2)nn1 | / | -1 | / | / | /
CC(=O)Nc1ccc(NC(=O)CSc2nc3c([nH]c4ccccc43)c(=O)n2-c2ccccc2F)cc1 | 12 | -1 | 58* | 0 | 0
COC(=O)C1CN(Cc2cn(Cc3ccccc3)nn2)CCS(=O)(=O)N1Cc1ccc(C)cc1 (centres undefined) | / | -4 | / | / | /
O=C(COC(=O)c1ncc(Cl)c(Cl)c1Cl)Nc1ccc(Cl)cn1 | 4 | 0 | 66* | 0 | 0
C#CCN1C(=O)[C@]2(NCCc3c2[nH]c2ccc(OC)cc32)c2cc(F)ccc21 | / | 0 | / | / | /
CCCCNC(=O)C[C@H]1C[C@@]2(C(=O)OC)C(=C[C@H](COCc3ccccc3)O[C@@H]2C)N(Cc2ccc3c(c2)OCO3)C1=O | / | 1 | / | / | /
O=C(Nc1ccc2c(c1)OCO2)Oc1ccccc1 | / | 0 | 88* | -1 | 0
CCN1CCC2(CC1)C(C#N)=C(N)Oc1c2sc2nc(C)cc(C)c12 | -3 | 2 | 63* | 0 | 0
